ChEMBL document CHEMBL1129960, “Design, synthesis, and antiviral evaluation of 2-substituted 4,5-dichloro- and 4,6-dichloro-1-beta-D-ribofuranosylbenzimidazoles as potential agents for human cytomegalovirus infections” (J Med Chem, 1997)

What was measured:
HFF = assay: Visual cytotoxicity was scored on HFF cells at time of HCMV plaque enumeration; format: functional, cell-based; conditions: Homo sapiens
How it was run: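 Uninfected stationary HFF cells from the HCMV plaque assay plates, inspected microscopically for cytotoxicity at the time plaques were counted (7–10 days, 37 °C).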

Human betaherpesvirus 5 [1] = assay: Concentration required for 50% inhibition of HCMV replication was measured using a Plaque reduction assay; format: functional, organism-based
How it was run: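 HCMV Towne (P0) plaque reduction in HFF cells, ~100 pfu/cm². After adsorption, compound in growth medium at 4–8 concentrations in duplicate wells; 7–10 days at 37 °C. Crystal violet stain, microscopic plaque count. Percent plaque reduction vs no-drug wells; IC50 by linear regression vs log concentration.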

Human alphaherpesvirus 1 = assay: Antiviral activity was measured by plaque assay against HSV-1 virus by ELISA method; format: functional, organism-based
How it was run: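 HSV-1 (KOS) in BSC-1 cells, 10 000 cells/well seeded in MEM(E) + 10% calf serum, overnight at 37 °C; drug in quadruplicate plus 100 pfu/well virus; 3 days at 37 °C. ELISA read-out with HRP-rabbit anti-HSV-1 and TMB, absorbance at 450/570 nm. Percent reduction vs virus-only wells; IC50 by linear regression on log concentration.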

KB = assay: Inhibition of KB cell growth was determined; format: functional, cell-based; conditions: Homo sapiens
How it was run: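 KB cells seeded at 3000–5000/well and incubated overnight; compound at 6–8 concentrations in quadruplicate; 48 h at 37 °C in CO2, about two population doublings. Ethanol fixation, 0.1% crystal violet stain, acidified ethanol elution, read at 570 nm. IC50 by linear regression vs log concentration.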

Human betaherpesvirus 5 [2] = assay: Concentration required for 90% inhibition of HCMV replication was measured using a yield reduction assay; format: functional
How it was run: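 HCMV yield reduction in HFF cells infected at moi 0.5–1 pfu/cell. Compound in duplicate as 1:3 serial dilutions from 100 to 0.05 μM; 7 days at 37 °C. One freeze-thaw, then progeny titered by plaque count on secondary HFF plates (1:3 dilutions). IC90 from regression of percent inhibition vs log concentration.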

| Compound | IC50 (HFF) [µM] | IC50 (Human betaherpesvirus 5 [1]) [µM] | IC50 (Human alphaherpesvirus 1) [µM] | IC50 (KB) [µM] | IC90 (Human betaherpesvirus 5 [2]) [µM] |
| --- | --- | --- | --- | --- | --- |
| Clc1cc(Cl)c2[nH]c(Cl)nc2c1 | 32 | 5.1 | > 100 | > 100 | – |
| O=C(O)P(=O)(O)O [FOSCARNET] | > 100 | – | – | – | – |
| OC[C@H]1OC(n2c(Br)nc3c(Cl)c(Cl)ccc32)[C@H](O)[C@@H]1O (stereo partly drawn) | 161 | 2.4 | > 100 | > 100 | 1 |
| OC[C@H]1OC(n2c(Br)nc3c(Cl)cc(Cl)cc32)[C@H](O)[C@@H]1O (stereo partly drawn) | 127 | 1.6 | > 300 | 150 | 2.1 |
| Nc1nc2c(Cl)cc(Cl)cc2n1C1O[C@H](CO)[C@@H](O)[C@H]1O (stereo partly drawn) | > 100 | > 100 | > 300 | > 300 | > 100 |
| OC[C@H]1OC(n2c(Cl)nc3c(Cl)cc(Cl)cc32)[C@H](O)[C@@H]1O (stereo partly drawn) | 77 | 10 | > 300 | 230 | 4.5 |
| CSc1nc2c(Cl)cc(Cl)cc2n1C1O[C@H](CO)[C@@H](O)[C@H]1O (stereo partly drawn) | 150 | 110 | > 300 | 270 | – |
| Nc1nc2c(Cl)cc(Cl)cc2[nH]1 | 100 | > 100 | > 100 | – | – |
| OC[C@H]1O[C@H](n2c(Br)nc3cc(Cl)c(Cl)cc32)[C@@H](O)[C@H]1O | – | – | – | > 100 | 0.2 |
| Clc1nc2c(Cl)c(Cl)ccc2[nH]1 | 32 | 8 | > 100 | 80 | – |
| [N-]=[N+]=Nc1nc2c(Cl)cc(Cl)cc2n1C1O[C@H](CO)[C@@H](O)[C@H]1O (stereo partly drawn) | > 100 | 110 | – | – | 41 |
| OC[C@H]1OC(n2c(S)nc3c(Cl)cc(Cl)cc32)[C@H](O)[C@@H]1O (stereo partly drawn) | > 100 | > 100 | > 300 | > 300 | – |
| Nc1nc2c(ncn2COC(CO)CO)c(=O)[nH]1 [GANCICLOVIR] | > 100 | – | – | > 100 | 1.6 |
| OC[C@H]1O[C@@H](n2c(Cl)nc3cc(Cl)c(Cl)cc32)[C@H](O)[C@@H]1O | – | – | – | – | 1.4 |
| OC[C@H]1OC(n2c(SCc3ccccc3)nc3c(Cl)cc(Cl)cc32)[C@H](O)[C@@H]1O (stereo partly drawn) | 32 | 41 | 140 | 122 | – |
| OC[C@H]1OC(n2c(Cl)nc3c(Cl)c(Cl)ccc32)[C@H](O)[C@@H]1O (stereo partly drawn) | > 100 | 16 | > 100 | > 100 | 6 |
